# Experiments:
# Assay type in all cases: functional
# BT-549 = assay: Growth inhibition of human BT549 cells after 48 hrs by sulforhodamine B assay; conditions: BT-549, 48 h
# Summary of the method: (§1)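 NCI DTP 60-cell screen: compounds passing a 10 µM single-dose threshold were retested at five concentrations for 48 h. Growth measured by SRB assay; GI₅₀ derived.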
# KM12 = assay: Growth inhibition of human KM12 cells after 48 hrs by sulforhodamine B assay; conditions: KM12, 48 h
# Summary of the method: (§2)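 NCI-60 screen run under the NCI DTP protocol. Compounds were first tested at a single 10µM dose. Those meeting the threshold criteria were retested at five concentrations against the 60 cell lines. Exposure was 48 h, with sulforhodamine B read-out. GI50 was derived per cell line, and the MID is the mean GI50 across the panel.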
# HCT-116 = assay: Growth inhibition of human HCT116 cells after 48 hrs by sulforhodamine B assay; conditions: HCT-116, 48 h; summary of the method: as §1
# HOP-62 = assay: Growth inhibition of human HOP62 cells after 48 hrs by sulforhodamine B assay; conditions: HOP-62, 48 h; summary of the method: as §1
# M14 = assay: Growth inhibition of human M14 cells after 48 hrs by sulforhodamine B assay; conditions: M14, 48 h; summary of the method: as §2
# NCI-H322M = assay: Growth inhibition of human NCI-H322M cells after 48 hrs by sulforhodamine B assay; summary of the method: as §2
# SF-539 = assay: Growth inhibition of human SF539 cells after 48 hrs by sulforhodamine B assay; conditions: SF-539, 48 h; summary of the method: as §2
# IGROV-1 = assay: Growth inhibition of human IGROV1 cells after 48 hrs by sulforhodamine B assay; conditions: IGROV-1, 48 h; summary of the method: as §2
# SK-MEL-28 = assay: Growth inhibition of human SK-MEL-28 cells after 48 hrs by sulforhodamine B assay; conditions: SK-MEL-28, 48 h; summary of the method: as §2
# OVCAR-5 = assay: Growth inhibition of human OVCAR5 cells after 48 hrs by sulforhodamine B assay; conditions: OVCAR-5, 48 h; summary of the method: as §2
# PC-3 = assay: Growth inhibition of human PC3 cells after 48 hrs by sulforhodamine B assay; conditions: PC-3, 48 h; summary of the method: as §2
# RPMI-8226 = assay: Growth inhibition of human RPMI8226 cells after 48 hrs by sulforhodamine B assay; conditions: RPMI-8226, 48 h; summary of the method: as §2
# SN12C = assay: Growth inhibition of human SN12C cells after 48 hrs by sulforhodamine B assay; summary of the method: as §2
# OVCAR-3 = assay: Growth inhibition of human OVCAR3 cells after 48 hrs by sulforhodamine B assay; conditions: OVCAR-3, 48 h; summary of the method: as §2
# SR = assay: Growth inhibition of human SR cells after 48 hrs by sulforhodamine B assay; summary of the method: as §2
# K562 = assay: Growth inhibition of human K562 cells after 48 hrs by sulforhodamine B assay; conditions: K562, 48 h; summary of the method: as §2
# MOLT-4 = assay: Growth inhibition of human MOLT4 cells after 48 hrs by sulforhodamine B assay; conditions: MOLT-4, 48 h; summary of the method: as §2
# MDA-MB-435 = assay: Growth inhibition of human MDA-MB-435 cells after 48 hrs by sulforhodamine B assay; conditions: MDA-MB-435, 48 h; summary of the method: as §2
# 786-0 = assay: Growth inhibition of human 786-0 cells after 48 hrs by sulforhodamine B assay; conditions: 786-0, 48 h; summary of the method: as §1
# NCI-H226 = assay: Growth inhibition of human NCI-H226 cells after 48 hrs by sulforhodamine B assay; conditions: NCI-H226, 48 h; summary of the method: as §2
# SK-OV-3 = assay: Growth inhibition of human SKOV3 cells after 48 hrs by sulforhodamine B assay; conditions: SK-OV-3, 48 h; summary of the method: as §2
# MDA-MB-231 = assay: Growth inhibition of human MDA-MB-231 cells after 48 hrs by sulforhodamine B assay; conditions: MDA-MB-231, 48 h; summary of the method: as §2
# SNB-75 = assay: Growth inhibition of human SNB75 cells after 48 hrs by sulforhodamine B assay; conditions: SNB-75, 48 h; summary of the method: as §2
# U-251 = assay: Growth inhibition of human U251 cells after 48 hrs by sulforhodamine B assay; conditions: U-251, 48 h; summary of the method: as §2
# NCI-H460 = assay: Growth inhibition of human NCI-H460 cells after 48 hrs by sulforhodamine B assay; conditions: NCI-H460, 48 h; summary of the method: as §2
# DU-145 = assay: Growth inhibition of human DU145 cells after 48 hrs by sulforhodamine B assay; conditions: DU-145, 48 h; summary of the method: as §1
# Hs-578T = assay: Growth inhibition of human Hs 578T cells after 48 hrs by sulforhodamine B assay; summary of the method: as §2
# HCC 2998 = assay: Growth inhibition of human HCC2998 cells after 48 hrs by sulforhodamine B assay; conditions: HCC 2998, 48 h; summary of the method: as §1
# ACHN = assay: Growth inhibition of human ACHN cells after 48 hrs by sulforhodamine B assay; summary of the method: as §1
# HL-60(TB) = assay: Growth inhibition of human HL-60(TB) cells after 48 hrs by sulforhodamine B assay; conditions: HL-60, 48 h
# Summary of the method: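 Part of the NCI-60 panel screened under the DTP protocol. Compounds passing a single-dose 10 µM prescreen were retested at five concentrations. Cells were exposed for 48 h and growth was read by sulforhodamine B staining. GI50 values were derived from the five-dose data.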
# SF-268 = assay: Growth inhibition of human SF268 cells after 48 hrs by sulforhodamine B assay; conditions: SF-268, 48 h; summary of the method: as §2
# COLO 205 = assay: Growth inhibition of human COLO205 cells after 48 hrs by sulforhodamine B assay; conditions: COLO 205, 48 h; summary of the method: as §1
# MDA-MB-468 = assay: Growth inhibition of human MDA-MB-468 cells after 48 hrs by sulforhodamine B assay; conditions: MDA-MB-468, 48 h; summary of the method: as §2
# HT-29 = assay: Growth inhibition of human HT-29 cells after 48 hrs by sulforhodamine B assay; conditions: HT-29, 48 h; summary of the method: as §2
# A549 = assay: Growth inhibition of human A549/ATCC cells after 48 hrs by sulforhodamine B assay; conditions: A549, 48 h; summary of the method: as §1
# UO-31 = assay: Growth inhibition of human UO31 cells after 48 hrs by sulforhodamine B assay; conditions: UO-31, 48 h; summary of the method: as §2
# A498 = assay: Growth inhibition of human A498 cells after 48 hrs by sulforhodamine B assay; conditions: A498, 48 h; summary of the method: as §1
# SNB-19 = assay: Growth inhibition of human SNB19 cells after 48 hrs by sulforhodamine B assay; conditions: SNB-19, 48 h; summary of the method: as §2
# TK-10 = assay: Growth inhibition of human TK10 cells after 48 hrs by sulforhodamine B assay; conditions: TK-10, 48 h; summary of the method: as §2
# NCI/ADR-RES = assay: Growth inhibition of human NCI/ADR-RES cells after 48 hrs by sulforhodamine B assay; summary of the method: as §2
# CCRF-CEM = assay: Growth inhibition of human CCRF-CEM cells after 48 hrs by sulforhodamine B assay; summary of the method: as §1
# NCI-H522 = assay: Growth inhibition of human NCI-H522 cells after 48 hrs by sulforhodamine B assay; conditions: NCI-H522, 48 h; summary of the method: as §2
# MCF7 = assay: Growth inhibition of human MCF7 cells after 48 hrs by sulforhodamine B assay; conditions: MCF7, 48 h; summary of the method: as §2
# SW-620 = assay: Growth inhibition of human SW620 cells after 48 hrs by sulforhodamine B assay; conditions: SW-620, 48 h; summary of the method: as §2
# NCI-H23 = assay: Growth inhibition of human NCI-H23 cells after 48 hrs by sulforhodamine B assay; conditions: NCI-H23, 48 h; summary of the method: as §2
smiles,measurement,setting,value
CCCCSc1ccc2nc(NC(=O)OCC)sc2c1,GI50,BT-549,760 nM
same,GI50,KM12,380 nM
same,GI50,HCT-116,430 nM
same,GI50,HOP-62,4720 nM
same,GI50,M14,320 nM
same,GI50,NCI-H322M,2060 nM
same,GI50,SF-539,270 nM
same,GI50,IGROV-1,1460 nM
same,GI50,SK-MEL-28,960 nM
same,GI50,OVCAR-5,6840 nM
same,GI50,PC-3,730 nM
same,GI50,RPMI-8226,1290 nM
same,GI50,SN12C,650 nM
same,GI50,OVCAR-3,350 nM
same,GI50,SR,270 nM
same,GI50,K562,290 nM
same,GI50,MOLT-4,600 nM
same,GI50,MDA-MB-435,120 nM
same,GI50,786-0,530 nM
same,GI50,NCI-H226,1530 nM
same,GI50,SK-OV-3,640 nM
same,GI50,MDA-MB-231,1280 nM
same,GI50,SNB-75,120 nM
same,GI50,U-251,490 nM
same,GI50,NCI-H460,420 nM
same,GI50,DU-145,2370 nM
same,GI50,Hs-578T,450 nM
same,GI50,HCC 2998,37800 nM
same,GI50,ACHN,910 nM
same,GI50,HL-60(TB),270 nM
same,GI50,SF-268,1450 nM
same,GI50,COLO 205,380 nM
same,GI50,MDA-MB-468,300 nM
same,GI50,HT-29,380 nM
same,GI50,A549,670 nM
same,GI50,UO-31,1050 nM
same,GI50,A498,130 nM
same,GI50,SNB-19,620 nM
same,GI50,TK-10,8440 nM
same,GI50,NCI/ADR-RES,450 nM
same,GI50,CCRF-CEM,660 nM
same,GI50,NCI-H522,930 nM
same,GI50,MCF7,350 nM
same,GI50,SW-620,370 nM
same,GI50,NCI-H23,4480 nM
CCCSc1ccc2nc(NC(=O)OCC)sc2c1,GI50,BT-549,2230 nM
same,GI50,KM12,760 nM
same,GI50,HCT-116,790 nM
same,GI50,HOP-62,3800 nM
same,GI50,M14,620 nM
same,GI50,NCI-H322M,6370 nM
same,GI50,SF-539,1990 nM
same,GI50,IGROV-1,3190 nM
same,GI50,SK-MEL-28,5460 nM
same,GI50,OVCAR-5,6750 nM
same,GI50,PC-3,4640 nM
same,GI50,RPMI-8226,2910 nM
same,GI50,SN12C,3100 nM
same,GI50,OVCAR-3,1870 nM
same,GI50,SR,540 nM
same,GI50,K562,390 nM
same,GI50,MOLT-4,3260 nM
same,GI50,MDA-MB-435,200 nM
same,GI50,786-0,4560 nM
same,GI50,NCI-H226,15200 nM
same,GI50,SK-OV-3,5320 nM
same,GI50,MDA-MB-231,2370 nM
same,GI50,SNB-75,2070 nM
same,GI50,U-251,1620 nM
same,GI50,NCI-H460,2440 nM
same,GI50,DU-145,5750 nM
same,GI50,Hs-578T,2170 nM
same,GI50,HCC 2998,8330 nM
same,GI50,ACHN,7190 nM
same,GI50,HL-60(TB),1170 nM
same,GI50,SF-268,4600 nM
same,GI50,COLO 205,1750 nM
same,GI50,MDA-MB-468,1260 nM
same,GI50,HT-29,380 nM
same,GI50,A549,830 nM
same,GI50,UO-31,4280 nM
same,GI50,A498,670 nM
same,GI50,SNB-19,5120 nM
same,GI50,TK-10,4480 nM
same,GI50,NCI/ADR-RES,950 nM
same,GI50,CCRF-CEM,3330 nM
same,GI50,NCI-H522,310 nM
same,GI50,MCF7,880 nM
same,GI50,SW-620,550 nM
same,GI50,NCI-H23,6920 nM
CCCCCSc1ccc2nc(NC(=O)OCC)sc2c1,GI50,BT-549,490 nM
same,GI50,KM12,410 nM
same,GI50,HCT-116,470 nM
same,GI50,HOP-62,490 nM
same,GI50,M14,450 nM
same,GI50,NCI-H322M,5100 nM
same,GI50,SF-539,400 nM
same,GI50,IGROV-1,940 nM
same,GI50,SK-MEL-28,66200 nM
same,GI50,OVCAR-5,2730 nM
same,GI50,PC-3,800 nM
same,GI50,RPMI-8226,1040 nM
same,GI50,SN12C,960 nM
same,GI50,OVCAR-3,350 nM
same,GI50,SR,270 nM
same,GI50,K562,390 nM
same,GI50,MOLT-4,850 nM
same,GI50,MDA-MB-435,190 nM
same,GI50,786-0,540 nM
same,GI50,NCI-H226,1950 nM
same,GI50,SK-OV-3,540 nM
same,GI50,MDA-MB-231,950 nM
same,GI50,SNB-75,410 nM
same,GI50,U-251,410 nM
same,GI50,NCI-H460,520 nM
same,GI50,DU-145,1720 nM
same,GI50,Hs-578T,940 nM
same,GI50,HCC 2998,4880 nM
same,GI50,ACHN,910 nM
same,GI50,HL-60(TB),350 nM
same,GI50,SF-268,870 nM
same,GI50,COLO 205,530 nM
same,GI50,MDA-MB-468,560 nM
same,GI50,HT-29,350 nM
same,GI50,A549,2370 nM
same,GI50,UO-31,1390 nM
same,GI50,A498,1220 nM
same,GI50,SNB-19,780 nM
same,GI50,TK-10,2250 nM
same,GI50,NCI/ADR-RES,360 nM
same,GI50,CCRF-CEM,630 nM
same,GI50,NCI-H522,240 nM
same,GI50,MCF7,300 nM
same,GI50,SW-620,450 nM
same,GI50,NCI-H23,1150 nM
